According to ChEMBL document CHEMBL4304816, “A Novel Biphenyl-based Chemotype of Retinoid X Receptor Ligands Enables Subtype and Heterodimer Preferences” (ACS Med Chem Lett, 2019):
Activity calls are given as the source filed them. The rule behind the calls is not given here.

Columns and labels:
Type in all cases: cell-based
[1] = target: T1, Retinoic acid receptor RXR-alpha (Homo sapiens) (UniProt P19793); test: Agonist activity at Gal4-LBD fused RXRalpha (unknown origin) expressed in HEK293T cells assessed as fold activation after 14 to 16 hrs by dual-Glo luciferase assay relative to untreated control
T1 sequence (whole entry): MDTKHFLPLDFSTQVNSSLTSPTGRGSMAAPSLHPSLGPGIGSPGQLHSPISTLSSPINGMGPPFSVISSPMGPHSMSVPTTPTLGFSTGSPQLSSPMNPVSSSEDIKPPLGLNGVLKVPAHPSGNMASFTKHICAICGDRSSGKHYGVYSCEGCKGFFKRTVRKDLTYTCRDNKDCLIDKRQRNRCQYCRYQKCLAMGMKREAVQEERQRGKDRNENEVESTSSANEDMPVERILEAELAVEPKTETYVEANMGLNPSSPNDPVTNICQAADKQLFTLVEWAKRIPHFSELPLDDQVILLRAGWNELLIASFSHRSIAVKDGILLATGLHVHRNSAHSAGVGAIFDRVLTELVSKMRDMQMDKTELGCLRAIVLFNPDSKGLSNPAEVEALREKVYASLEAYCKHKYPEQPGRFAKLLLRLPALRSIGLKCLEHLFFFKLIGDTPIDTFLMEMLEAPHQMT
Summary of the method: (§1)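 Gal4-hybrid RXRα/β/γ reporter gene assays in HEK293T cells. Fold activation is the maximal fold activation versus 0.1% DMSO.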

[2] = target: T2, Retinoic acid receptor RXR-beta (Homo sapiens, UniProt P28702); test: Agonist activity at Gal4-LBD fused RXRbeta (unknown origin) expressed in HEK293T cells after 14 to 16 hrs by dual-Glo luciferase assay; summary of the method: as §1
T2 sequence (P28702 whole entry): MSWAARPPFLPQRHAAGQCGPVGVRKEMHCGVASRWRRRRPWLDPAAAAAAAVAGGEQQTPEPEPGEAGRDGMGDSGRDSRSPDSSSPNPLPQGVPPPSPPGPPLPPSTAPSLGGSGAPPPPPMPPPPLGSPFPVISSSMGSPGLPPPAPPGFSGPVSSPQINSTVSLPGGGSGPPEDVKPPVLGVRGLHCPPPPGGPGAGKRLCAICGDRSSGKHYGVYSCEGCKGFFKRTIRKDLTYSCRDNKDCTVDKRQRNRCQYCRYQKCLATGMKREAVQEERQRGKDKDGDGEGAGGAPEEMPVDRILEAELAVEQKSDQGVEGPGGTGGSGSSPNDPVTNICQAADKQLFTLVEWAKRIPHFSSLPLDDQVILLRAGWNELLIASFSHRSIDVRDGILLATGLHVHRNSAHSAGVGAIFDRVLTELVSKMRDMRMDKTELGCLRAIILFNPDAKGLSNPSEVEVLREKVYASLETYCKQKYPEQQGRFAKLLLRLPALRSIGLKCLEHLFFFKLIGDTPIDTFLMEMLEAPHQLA

[3] = target: T3, Retinoic acid receptor RXR-beta (Homo sapiens) (UniProt P28702); test: Agonist activity at Gal4-LBD fused RXRbeta (unknown origin) expressed in HEK293T cells assessed as fold activation after 14 to 16 hrs by dual-Glo luciferase assay relative to untreated control; summary of the method: as §1
T3 sequence (whole entry): T2 sequence (P28702 whole entry)

[4] = target: T4, Retinoic acid receptor RXR-gamma (Homo sapiens) (UniProt P48443); test: Agonist activity at Gal4-LBD fused RXRgamma (unknown origin) expressed in HEK293T cells at 10 uM after 14 to 16 hrs by dual-Glo luciferase assay
T4 sequence (whole entry): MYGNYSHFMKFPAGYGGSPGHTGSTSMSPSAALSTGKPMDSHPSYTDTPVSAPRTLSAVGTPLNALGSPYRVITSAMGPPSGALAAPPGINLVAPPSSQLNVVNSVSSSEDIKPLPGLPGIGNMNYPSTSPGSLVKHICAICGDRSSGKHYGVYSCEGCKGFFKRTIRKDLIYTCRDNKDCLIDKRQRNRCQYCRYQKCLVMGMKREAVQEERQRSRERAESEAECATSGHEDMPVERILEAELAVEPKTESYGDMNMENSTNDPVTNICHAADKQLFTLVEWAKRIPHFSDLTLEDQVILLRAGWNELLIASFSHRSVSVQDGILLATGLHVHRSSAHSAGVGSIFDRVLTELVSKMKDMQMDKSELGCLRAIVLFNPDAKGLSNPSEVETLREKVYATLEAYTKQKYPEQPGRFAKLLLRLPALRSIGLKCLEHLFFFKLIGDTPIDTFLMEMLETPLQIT

[5] = target: T5, Retinoic acid receptor RXR-alpha (Homo sapiens, UniProt P19793); test: Agonist activity at Gal4-LBD fused RXRalpha (unknown origin) expressed in HEK293T cells after 14 to 16 hrs by dual-Glo luciferase assay; summary of the method: as §1
T5 sequence (P19793 whole entry): T1 sequence (whole entry)

[6] = target: T4, Retinoic acid receptor RXR-gamma (Homo sapiens); test: Agonist activity at Gal4-LBD fused RXRgamma (unknown origin) expressed in HEK293T cells at 20 uM after 14 to 16 hrs by dual-Glo luciferase assay
[7] = target: T3, Retinoic acid receptor RXR-beta (Homo sapiens); test: Agonist activity at Gal4-LBD fused RXRbeta (unknown origin) expressed in HEK293T cells at 30 uM after 14 to 16 hrs by dual-Glo luciferase assay
[8] = target: T4, Retinoic acid receptor RXR-gamma (Homo sapiens); test: Agonist activity at Gal4-LBD fused RXRgamma (unknown origin) expressed in HEK293T cells at 30 uM after 14 to 16 hrs by dual-Glo luciferase assay
[9] = target: T1, Retinoic acid receptor RXR-alpha (Homo sapiens); test: Agonist activity at Gal4-LBD fused RXRalpha (unknown origin) expressed in HEK293T cells at 30 uM after 14 to 16 hrs by dual-Glo luciferase assay
[10] = target: T4, Retinoic acid receptor RXR-gamma (Homo sapiens); test: Agonist activity at Gal4-LBD fused RXRgamma (unknown origin) expressed in HEK293T cells assessed as fold activation at 10 uM after 14 to 16 hrs by dual-Glo luciferase assay relative to untreated control; summary of the method: as §1
[11] = target: T3, Retinoic acid receptor RXR-beta (Homo sapiens); test: Agonist activity at Gal4-LBD fused RXRbeta (unknown origin) expressed in HEK293T cells assessed as fold activation at 10 uM after 14 to 16 hrs by dual-Glo luciferase assay relative to untreated control; summary of the method: as §1
[12] = target: T1, Retinoic acid receptor RXR-alpha (Homo sapiens); test: Agonist activity at Gal4-LBD fused RXRalpha (unknown origin) expressed in HEK293T cells assessed as fold activation at 10 uM after 14 to 16 hrs by dual-Glo luciferase assay relative to untreated control; summary of the method: as §1
[13] = target: T4, Retinoic acid receptor RXR-gamma (Homo sapiens); test: Agonist activity at Gal4-LBD fused RXRgamma (unknown origin) expressed in HEK293T cells assessed as fold activation after 14 to 16 hrs by dual-Glo luciferase assay relative to untreated control; summary of the method: as §1
[14] = target: T6, Retinoic acid receptor RXR-gamma (Homo sapiens, UniProt P48443); test: Agonist activity at Gal4-LBD fused RXRgamma (unknown origin) expressed in HEK293T cells after 14 to 16 hrs by dual-Glo luciferase assay; summary of the method: as §1
T6 sequence (P48443 whole entry): T4 sequence (whole entry)

[15] = target: T3, Retinoic acid receptor RXR-beta (Homo sapiens); test: Agonist activity at Gal4-LBD fused RXRbeta (unknown origin) expressed in HEK293T cells at 10 uM after 14 to 16 hrs by dual-Glo luciferase assay
[16] = target: T1, Retinoic acid receptor RXR-alpha (Homo sapiens); test: Agonist activity at Gal4-LBD fused RXRalpha (unknown origin) expressed in HEK293T cells at 10 uM after 14 to 16 hrs by dual-Glo luciferase assay
[17] = Agonist activity at full-length human RXR/LXR expressed in HEK293T cells at 20 uM after 14 to 16 hrs in presence of 1 uM T0901317 by dual-glo luciferase reporter gene assay relative to T0901317; settings: HEK-293T, read-out: Activity
Summary of the method: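 Synergy format: the test compound was co-applied with the partner-receptor reference agonist at 1 μM, either T0901317 (RXR:LXR) or rosiglitazone (RXR:PPARγ). Relative synergistic activation was derived from three independent experiments, each in duplicate; mean reported.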

Homo sapiens [18] = species: Homo sapiens; test: Agonist activity at full-length human PPARgamma/RXR expressed in HEK293T cells at 20 uM after 14 to 16 hrs by dual-glo luciferase reporter gene assay relative to untreated control
Summary of the method: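 RXR:PPARγ heterodimer reporter assay in HEK293T cells with test compound alone. Mean relative activation is taken versus 0.1% DMSO, from three independent experiments each run in duplicate.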

[19] = Agonist activity at full-length human RXR/LXR expressed in HEK293T cells at 20 uM after 14 to 16 hrs by dual-glo luciferase reporter gene assay relative to untreated control; settings: HEK-293T, read-out: Activity
Summary of the method: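 RXR:LXR or RXR:PPARγ heterodimer reporter assay with test compound alone. Activation expressed relative to 0.1% DMSO vehicle. Three independent experiments, each in duplicate; mean reported.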

Homo sapiens [20] = species: Homo sapiens; test: Agonist activity at full-length human PPARgamma/RXR expressed in HEK293T cells at 20 uM after 14 to 16 hrs in presence of 1 uM rosiglitazone by dual-glo luciferase reporter gene assay relative to rosiglitazone
Summary of the method: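 RXR:PPARγ heterodimer reporter assay run with reference PPARγ agonist rosiglitazone (1 μM) co-applied. Read-out is mean relative synergistic activation, from three independent experiments each run in duplicate.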

Cc1cc(-c2cc(C(C)(C)C)cc(C(C)(C)C)c2)ccc1CC(=O)O
fold change (FC) [1]: 3.5
EC50 [2]: 7 µM
fold change (FC) [3]: 28
Activity [4]: inactive
EC50 [5]: 3.5 µM

CC(C)Oc1cccc(-c2ccc(C(=O)O)cc2)c1
fold change (FC) [1]: 18
EC50 [2]: 13.4 µM
fold change (FC) [3]: 19
EC50 [5]: 10.6 µM
Activity [6]: inactive

COc1cc(OC)cc(-c2ccc(C(=O)O)cc2)c1
fold change (FC) [1]: 4.8
Activity [7]: inactive
Activity [8]: inactive
EC50 [5]: 25.4 µM

COc1cccc(-c2ccc(C(=O)O)cc2)c1
Activity [9]: inactive
Activity [7]: inactive
Activity [8]: inactive

CC(C)(C)c1cc(-c2cccc(C(=O)O)c2)cc(C(C)(C)C)c1
fold change (FC) [10]: 4
fold change (FC) [1]: 31
fold change (FC) [11]: 82
fold change (FC) [12]: 32
EC50 [2]: 3.1 µM
fold change (FC) [3]: 84
Activity [4]: inactive
EC50 [5]: 3.7 µM

CC(C)c1cccc(-c2ccc(C(=O)O)cc2)c1
fold change (FC) [13]: 2.7
fold change (FC) [1]: 28
EC50 [2]: 16.2 µM
EC50 [14]: 11.6 µM
fold change (FC) [3]: 65
EC50 [5]: 14.3 µM

CC(C)(C)c1cc(-c2ccc(C(=O)O)nc2)cc(C(C)(C)C)c1
Activity [15]: inactive
Activity [16]: inactive
Activity [4]: inactive

CCc1cc(CC)cc(-c2ccc(C(=O)O)cc2)c1
fold change (FC) [1]: 11
EC50 [2]: 6.7 µM
fold change (FC) [3]: 33
EC50 [5]: 3.4 µM
Activity [6]: inactive

CC(C)(C)c1cccc(-c2ccc(C(=O)O)cc2)c1
fold change (FC) [1]: 19
EC50 [2]: 12.8 µM
fold change (FC) [3]: 35
EC50 [5]: 18 µM
Activity [6]: inactive

Cc1cc(-c2cc(C(F)(F)F)cc(C(F)(F)F)c2)ccc1C(=O)O
activity at 20 µM [17]: 71%
Activity (Homo sapiens [18]): 84%
Activity [8]: inactive
EC50 [2]: 8.9 µM
activity at 20 µM [19]: 71%
EC50 [5]: 9.1 µM
Activity (Homo sapiens [20]): 46%

O=C(O)c1ccc(-c2ccccc2)cc1
Activity [9]: inactive
Activity [7]: inactive
Activity [8]: inactive

Cc1cc(C(=O)O)ccc1-c1cc(C(C)(C)C)cc(C(C)(C)C)c1
Activity [15]: inactive
Activity [16]: inactive
Activity [4]: inactive

CC(C)(C)c1cc(-c2ccc(C(=O)O)cn2)cc(C(C)(C)C)c1
Activity [15]: inactive
Activity [16]: inactive
Activity [4]: inactive

CCOc1cccc(-c2ccc(C(=O)O)cc2)c1
fold change (FC) [1]: 11
Activity [8]: inactive
EC50 [2]: 30 µM
fold change (FC) [3]: 11
EC50 [5]: 22.5 µM

Cc1cccc(-c2ccc(C(=O)O)cc2)c1
Activity [9]: inactive
Activity [7]: inactive
Activity [8]: inactive

CC(C)(C)c1cc(-c2ccc(CCC(=O)O)cc2)cc(C(C)(C)C)c1
fold change (FC) [13]: 17
fold change (FC) [1]: 21
EC50 [2]: 2.1 µM
EC50 [14]: 5 µM
fold change (FC) [3]: 94
EC50 [5]: 1.5 µM

O=C(O)c1ccc(-c2cc(C(F)(F)F)cc(C(F)(F)F)c2)cc1
fold change (FC) [13]: 25
fold change (FC) [10]: 10
fold change (FC) [1]: 50
fold change (FC) [11]: 120
fold change (FC) [12]: 48
EC50 [2]: 3.7 µM
EC50 [14]: 12.5 µM
fold change (FC) [3]: 122
EC50 [5]: 3.1 µM
